Assay results from ChEMBL document CHEMBL4033661, “Small molecules inhibit STAT3 activation, autophagy, and cancer cell anchorage-independent growth” (Bioorg Med Chem, 2017).
The source made the active and inactive calls. The calls are words filed in the database; no cut-off is given here.

Tests used:
[1] = target: T1, Maternal embryonic leucine zipper kinase (Homo sapiens, UniProt Q14680); experiment: Inhibition of MELK (unknown origin)
Target sequence in this assay (Q14680 whole entry): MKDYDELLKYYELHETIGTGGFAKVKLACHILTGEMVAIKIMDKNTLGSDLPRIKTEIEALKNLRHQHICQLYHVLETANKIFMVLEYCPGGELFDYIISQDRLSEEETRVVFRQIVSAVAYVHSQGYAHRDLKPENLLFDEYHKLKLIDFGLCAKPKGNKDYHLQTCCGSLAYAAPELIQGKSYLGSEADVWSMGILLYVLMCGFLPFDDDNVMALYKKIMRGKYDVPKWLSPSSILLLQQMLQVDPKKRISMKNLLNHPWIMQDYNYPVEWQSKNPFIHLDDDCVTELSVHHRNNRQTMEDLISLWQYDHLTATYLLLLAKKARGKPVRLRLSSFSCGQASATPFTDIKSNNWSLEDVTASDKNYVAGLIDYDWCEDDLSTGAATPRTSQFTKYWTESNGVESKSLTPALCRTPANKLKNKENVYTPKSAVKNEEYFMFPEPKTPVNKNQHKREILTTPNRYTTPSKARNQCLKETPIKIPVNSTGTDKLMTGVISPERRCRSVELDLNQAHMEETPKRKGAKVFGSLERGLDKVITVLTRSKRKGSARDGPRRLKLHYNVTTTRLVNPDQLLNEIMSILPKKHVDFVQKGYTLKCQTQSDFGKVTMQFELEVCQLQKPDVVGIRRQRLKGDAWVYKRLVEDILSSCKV

[2] = test system: MDA-MB-231; experiment: Cytotoxicity against human MDA-MB-231 cells assessed as cell growth inhibition after 3 days by MTT assay; assay type: functional, cell-based; settings: MDA-MB-231, 72 h
Procedure, shortened: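 MDA-MB-231 cells (10^4/well) in DMEM with 10% FBS at 37 °C, 5% CO2 were plated overnight, then exposed to compounds at the indicated concentrations or 1% DMSO control for 3 d. MTT (5 mg/mL stock) was added for 2 h. Absorbance was read at 570 nm with a 630 nm reference. Values are mean ± SD, n = 3.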

[3] = target: T1, Maternal embryonic leucine zipper kinase; experiment: Inhibition of MELK in human MDA-MB-231 cells assessed as upregulation of p53-dependent p21WAF1/CIP1 expression at 5 uM by Western blot method; assay type: cell-based; settings: TDE = time-dependent effect
Procedure, shortened: (§1)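 Cells were treated at 5 µM over 48 h. Total lysates were made in RIPA with protease/phosphatase inhibitors, 30 µg protein was run on 10% SDS-PAGE and moved to nitrocellulose. Primary antibodies were applied overnight at 4 °C, then IRDye 800 anti-mouse or Alexa Fluor 680 anti-rabbit secondaries for 1 h at RT, with infrared imaging. Actin served as loading control. Band changes are given as percent of control, mean ± SD, n = 2.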
Target sequence in this assay (Q14680 whole entry, looked up): as the sequence (Q14680 whole entry) above

[4] = target: T1, Maternal embryonic leucine zipper kinase; experiment: Inhibition of MELK in human MDA-MB-468 cells assessed as upregulation of p53-dependent p21WAF1/CIP1 expression at 5 uM by Western blot method; assay type: cell-based; settings: TDE = time-dependent effect; procedure, shortened: as §1
Target sequence in this assay (Q14680 whole entry, looked up): as the sequence (Q14680 whole entry) above

[5] = target: T1, Maternal embryonic leucine zipper kinase; experiment: Inhibition of MELK in human MDA-MB-468 cells assessed as decrease in cyclin A2 level at 5 uM measured over 48 hrs by Western blot method; assay type: cell-based; procedure, shortened: as §1
Target sequence in this assay (Q14680 whole entry, looked up): as the sequence (Q14680 whole entry) above

[6] = target: T1, Maternal embryonic leucine zipper kinase; experiment: Inhibition of MELK in human MDA-MB-231 cells assessed as decrease in cyclin A2 level at 5 uM measured over 48 hrs by Western blot method; assay type: cell-based; procedure, shortened: as §1
Target sequence in this assay (Q14680 whole entry, looked up): as the sequence (Q14680 whole entry) above

[7] = target: T1, Maternal embryonic leucine zipper kinase; experiment: Inhibition of MELK in human MDA-MB-468 cells assessed as decrease in p53 phosphorylation at Ser15 residue at 5 uM by Western blot method; assay type: cell-based; settings: TDE = time-dependent effect; procedure, shortened: as §1
Target sequence in this assay (Q14680 whole entry, looked up): as the sequence (Q14680 whole entry) above

[8] = target: Signal transducer and activator of transcription 3 (Homo sapiens) (UniProt P40763); experiment: Inhibition of [gamma32P]-ATP labelled DNA binding to STAT3 dimer (unknown origin) at 5 uM after 4 hrs by electrophoretic mobility shift assay
Procedure, shortened: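 STAT3 consensus oligonucleotide was 5'-labeled with [γ-32P]ATP using polynucleotide kinase. Nuclear protein (2 µg) was incubated with probe for 30 min on ice in 10 mM Tris, 50 mM KCl, 1 mM DTT, 50 µM EDTA, 50 ng/µL poly(dI-dC), pH 7.5. Samples were run on a 4% native polyacrylamide gel in Tris-glycine-EDTA, then the gel was dried and autoradiographed.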

[9] = target: RAC-alpha serine/threonine-protein kinase (Homo sapiens) (UniProt P31749); experiment: Inhibition of Akt phosphorylation in human MDA-MB-468 cells by Western blot method; assay type: cell-based
[10] = target: Signal transducer and activator of transcription 3 (Homo sapiens) (UniProt P40763); experiment: Inhibition of STAT3 phosphorylation at Tyr705 in human MDA-MB-231 cells at 5 uM measured at 4 hrs by Western blot method; assay type: cell-based
[11] = target: Signal transducer and activator of transcription 3 (Homo sapiens) (UniProt P40763); experiment: Inhibition of STAT3 phosphorylation at Tyr705 in human MDA-MB-468 cells at 5 uM measured at 4 hrs by Western blot method; assay type: cell-based
[12] = target: Signal transducer and activator of transcription 3 (Homo sapiens) (UniProt P40763); experiment: Inhibition of STAT3 phosphorylation in human MDA-MB-231 cells assessed as downregulation of survivin level at 5 uM up to 48 hrs by Western blot method; assay type: cell-based; procedure, shortened: as §1
[13] = target: Signal transducer and activator of transcription 3 (Homo sapiens) (UniProt P40763); experiment: Inhibition of STAT3 phosphorylation in human MDA-MB-468 cells assessed as down regulation of survivin level at 5 uM up to 48 hrs by Western blot method; assay type: cell-based; procedure, shortened: as §1
[14] = target: Signal transducer and activator of transcription 3 (Homo sapiens) (UniProt P40763); experiment: Inhibition of STAT3 phosphorylation in human MDA-MB-231 cells assessed as downregulation of Bcl-XL level at 5 uM up to 48 hrs by Western blot method; assay type: cell-based; procedure, shortened: as §1
[15] = target: Signal transducer and activator of transcription 3 (Homo sapiens) (UniProt P40763); experiment: Inhibition of STAT3 phosphorylation in human MDA-MB-468 cells assessed as down regulation of Bcl-XL level at 5 uM up to 48 hrs by Western blot method; assay type: cell-based; procedure, shortened: as §1
[16] = target: Signal transducer and activator of transcription 3 (Homo sapiens) (UniProt P40763); experiment: Inhibition of STAT3 at Tyr705 in human MDA-MB-231 cells at 5 uM after 8 hrs by Western blot method; assay type: cell-based
[17] = target: Signal transducer and activator of transcription 3 (Homo sapiens) (UniProt P40763); experiment: Inhibition of STAT3 at Tyr705 in human MDA-MB-468 cells at 5 uM after 8 hrs by Western blot method; assay type: cell-based
[18] = target: Calcium/calmodulin-dependent protein kinase type II subunit delta (Homo sapiens, UniProt Q13557); experiment: Inhibition of CaMK2delta (unknown origin)
[19] = target: Calcium/calmodulin-dependent protein kinase type II subunit gamma (Homo sapiens, UniProt Q13555); experiment: Inhibition of CaMK2gamma (unknown origin)
[20] = target: Tyrosine-protein kinase BTK (Homo sapiens, UniProt Q06187); experiment: Inhibition of BTK (unknown origin)
[21] = target: Cytoplasmic tyrosine-protein kinase BMX (Homo sapiens, UniProt P51813); experiment: Inhibition of BMX/ETK (unknown origin)
[22] = target: Tyrosine-protein kinase CSK (Homo sapiens, UniProt P41240); experiment: Inhibition of CSK (unknown origin)
[23] = target: Angiopoietin-1 receptor (Homo sapiens, UniProt Q02763); experiment: Inhibition of TIE2/TEK (unknown origin)
[24] = target: Insulin receptor (Homo sapiens, UniProt P06213); experiment: Inhibition of IR (unknown origin)
[25] = target: T1, Maternal embryonic leucine zipper kinase; experiment: Inhibition of MELK (unknown origin) at 20 uM relative to control
Target sequence in this assay (Q14680 whole entry, looked up): as the sequence (Q14680 whole entry) above

[26] = target: Receptor tyrosine-protein kinase erbB-4 (Homo sapiens, UniProt Q15303); experiment: Inhibition of ERBB4/HER4 (unknown origin)
[27] = target: Megakaryocyte-associated tyrosine-protein kinase (Homo sapiens, UniProt P42679); experiment: Inhibition of CTK/MATK (unknown origin)
[28] = target: Fibroblast growth factor receptor 1 (Homo sapiens, UniProt P11362); experiment: Inhibition of FGFR1 (unknown origin)
[29] = target: Tyrosine-protein kinase Blk (Homo sapiens, UniProt P51451); experiment: Inhibition of BLK (unknown origin)
[30] = target: Tyrosine-protein kinase Lyn (Homo sapiens, UniProt P07948); experiment: Inhibition of LYN B (unknown origin)
[31] = target: Calcium/calmodulin-dependent protein kinase type 1 (Homo sapiens, UniProt Q14012); experiment: Inhibition of CaMK1alpha (unknown origin)
[32] = target: Tyrosine-protein kinase Fer (Homo sapiens, UniProt P16591); experiment: Inhibition of FER (unknown origin)
[33] = test system: MDA-MB-231; experiment: Cytotoxicity against human MDA-MB-231 cells assessed as inhibition of anchorage-independent colony formation on soft agar after 10 days by crystal violet staining based assay; assay type: functional, cell-based; settings: MDA-MB-231, 240 h
Procedure, shortened: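 Base layer 0.5% agar, top layer 0.3% agar containing the cells, both in DMEM with 10% FBS. Feeding medium held compound at the indicated concentrations or 1% DMSO and was changed twice weekly for 10 d at 37 °C, 5% CO2. Colonies were stained with 0.005% crystal violet and counted under a dissecting microscope. Values are mean ± SE of six fields from two independent samples.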

[34] = test system: MDA-MB-468; experiment: Effect on p53 levels in human MDA-MB-468 cells at 5 uM up to 48 hrs by Western blot method; assay type: functional, cell-based; procedure, shortened: as §1
[35] = target: Tyrosine-protein kinase JAK1 (Homo sapiens) (UniProt P23458); experiment: Inhibition of JAK1 (unknown origin) at 20 uM
[36] = target: Tyrosine-protein kinase JAK2 (Homo sapiens) (UniProt O60674); experiment: Inhibition of JAK2 (unknown origin) at 20 uM
[37] = target: Tyrosine-protein kinase JAK3 (Homo sapiens) (UniProt P52333); experiment: Inhibition of JAK3 (unknown origin) at 20 uM
[38] = target: Signal transducer and activator of transcription 3 (Homo sapiens) (UniProt P40763); experiment: Inhibition of STAT3 in human MDA-MB-231 cells assessed as decrease in autophagic flux by measuring accumulation of LC3B-2 level at 5 uM after 4 hrs in presence of bafilomycin A by Western blot method; assay type: cell-based
Procedure, shortened: (§2)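 Cells were exposed for 4 h to 5 µM compound, DMSO vehicle, or 1% O2 as hypoxic autophagy control. Bafilomycin A1 (100 nM) was added 4 h before harvest. Lysis was in NP40 buffer with protease/phosphatase inhibitors, then 16,300g spin for 15 min at 4 °C, SDS-PAGE and PVDF transfer. Blots were probed overnight at 4 °C with anti-LC3B (1:3000), then HRP secondary (1:10,000) for 2 h, with ECL detection of LC3B-I and LC3B-II.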

[39] = target: Signal transducer and activator of transcription 3 (Homo sapiens) (UniProt P40763); experiment: Inhibition of STAT3 in human MDA-MB-468 cells assessed as decrease in autophagic flux by measuring accumulation of LC3B-2 level at 5 uM after 4 hrs in presence of bafilomycin A by Western blot method; assay type: cell-based; procedure, shortened: as §2

Signal transducer and activator of transcription 3 (Homo sapiens), sequence (P40763 whole entry): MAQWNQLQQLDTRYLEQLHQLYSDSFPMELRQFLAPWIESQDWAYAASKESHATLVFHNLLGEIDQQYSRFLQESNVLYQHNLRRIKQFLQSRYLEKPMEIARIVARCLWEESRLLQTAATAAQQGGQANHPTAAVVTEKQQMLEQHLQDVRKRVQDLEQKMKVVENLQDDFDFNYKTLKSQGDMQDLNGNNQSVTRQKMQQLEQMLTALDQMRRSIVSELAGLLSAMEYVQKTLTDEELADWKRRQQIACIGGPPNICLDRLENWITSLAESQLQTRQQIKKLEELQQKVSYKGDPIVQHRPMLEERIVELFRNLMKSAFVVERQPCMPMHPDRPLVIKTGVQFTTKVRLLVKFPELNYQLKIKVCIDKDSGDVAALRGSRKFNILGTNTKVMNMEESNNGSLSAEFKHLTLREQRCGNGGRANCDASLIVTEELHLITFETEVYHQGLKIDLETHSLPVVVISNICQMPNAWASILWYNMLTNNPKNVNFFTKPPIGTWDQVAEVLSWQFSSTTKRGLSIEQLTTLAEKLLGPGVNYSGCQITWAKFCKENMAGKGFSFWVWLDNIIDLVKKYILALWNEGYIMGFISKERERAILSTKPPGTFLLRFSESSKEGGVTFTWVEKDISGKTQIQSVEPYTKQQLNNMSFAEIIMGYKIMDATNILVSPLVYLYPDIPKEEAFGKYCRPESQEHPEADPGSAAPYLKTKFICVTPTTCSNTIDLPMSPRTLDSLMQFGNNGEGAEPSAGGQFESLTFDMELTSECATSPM
RAC-alpha serine/threonine-protein kinase (Homo sapiens), sequence (P31749 whole entry): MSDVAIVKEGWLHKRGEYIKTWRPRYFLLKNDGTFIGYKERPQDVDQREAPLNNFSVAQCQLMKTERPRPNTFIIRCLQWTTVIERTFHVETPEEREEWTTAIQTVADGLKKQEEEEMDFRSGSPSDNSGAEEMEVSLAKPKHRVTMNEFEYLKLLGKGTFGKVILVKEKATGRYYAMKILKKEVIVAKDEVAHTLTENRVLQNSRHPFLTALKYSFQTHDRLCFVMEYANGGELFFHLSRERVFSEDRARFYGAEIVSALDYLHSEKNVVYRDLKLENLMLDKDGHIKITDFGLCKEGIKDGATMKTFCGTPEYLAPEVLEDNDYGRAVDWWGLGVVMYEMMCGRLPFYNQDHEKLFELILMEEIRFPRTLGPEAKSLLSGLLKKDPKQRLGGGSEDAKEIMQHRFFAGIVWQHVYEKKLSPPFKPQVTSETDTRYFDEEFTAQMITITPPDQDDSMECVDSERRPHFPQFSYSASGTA
Tyrosine-protein kinase Blk, sequence (P51451 whole entry): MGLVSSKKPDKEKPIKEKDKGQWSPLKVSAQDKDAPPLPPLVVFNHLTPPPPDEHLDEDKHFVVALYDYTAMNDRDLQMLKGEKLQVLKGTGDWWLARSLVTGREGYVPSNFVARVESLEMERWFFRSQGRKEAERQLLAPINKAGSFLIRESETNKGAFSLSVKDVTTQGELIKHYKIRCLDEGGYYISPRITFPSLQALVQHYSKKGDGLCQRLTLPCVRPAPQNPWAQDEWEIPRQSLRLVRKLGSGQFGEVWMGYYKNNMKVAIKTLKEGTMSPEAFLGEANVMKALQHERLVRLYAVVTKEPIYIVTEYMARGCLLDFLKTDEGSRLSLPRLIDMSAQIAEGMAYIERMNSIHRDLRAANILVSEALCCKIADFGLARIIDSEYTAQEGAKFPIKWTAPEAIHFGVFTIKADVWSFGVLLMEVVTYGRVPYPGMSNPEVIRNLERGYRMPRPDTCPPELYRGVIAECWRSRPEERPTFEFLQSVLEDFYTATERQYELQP
Angiopoietin-1 receptor, sequence (Q02763 whole entry): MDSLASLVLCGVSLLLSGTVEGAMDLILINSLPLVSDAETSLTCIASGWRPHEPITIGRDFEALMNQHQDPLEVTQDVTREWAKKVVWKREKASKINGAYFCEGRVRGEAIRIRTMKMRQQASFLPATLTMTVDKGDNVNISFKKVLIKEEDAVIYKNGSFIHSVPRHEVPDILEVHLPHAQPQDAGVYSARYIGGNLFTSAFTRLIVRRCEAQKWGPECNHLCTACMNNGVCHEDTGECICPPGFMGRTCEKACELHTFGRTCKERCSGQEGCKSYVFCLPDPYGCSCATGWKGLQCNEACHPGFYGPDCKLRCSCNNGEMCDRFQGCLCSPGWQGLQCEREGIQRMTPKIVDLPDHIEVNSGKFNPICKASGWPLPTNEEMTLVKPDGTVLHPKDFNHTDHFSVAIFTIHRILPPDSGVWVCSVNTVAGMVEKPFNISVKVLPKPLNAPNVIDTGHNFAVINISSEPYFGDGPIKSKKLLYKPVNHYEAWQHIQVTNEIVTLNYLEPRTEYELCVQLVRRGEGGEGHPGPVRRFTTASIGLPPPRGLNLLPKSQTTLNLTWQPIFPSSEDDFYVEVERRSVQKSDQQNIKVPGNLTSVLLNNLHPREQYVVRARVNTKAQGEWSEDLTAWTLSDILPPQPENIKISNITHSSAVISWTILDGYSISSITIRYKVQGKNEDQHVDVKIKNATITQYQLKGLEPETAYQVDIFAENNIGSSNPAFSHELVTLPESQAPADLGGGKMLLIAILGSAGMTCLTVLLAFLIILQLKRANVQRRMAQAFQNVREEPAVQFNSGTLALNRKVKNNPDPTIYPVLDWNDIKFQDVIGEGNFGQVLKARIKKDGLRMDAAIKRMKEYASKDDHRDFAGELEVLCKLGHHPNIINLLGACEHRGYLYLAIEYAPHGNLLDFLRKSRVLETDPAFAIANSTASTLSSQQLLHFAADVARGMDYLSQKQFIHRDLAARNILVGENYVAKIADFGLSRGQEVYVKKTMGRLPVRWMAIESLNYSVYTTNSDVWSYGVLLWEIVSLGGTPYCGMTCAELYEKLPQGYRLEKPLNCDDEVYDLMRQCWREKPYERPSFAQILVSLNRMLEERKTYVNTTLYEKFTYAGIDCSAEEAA
Cytoplasmic tyrosine-protein kinase BMX, sequence (P51813 whole entry): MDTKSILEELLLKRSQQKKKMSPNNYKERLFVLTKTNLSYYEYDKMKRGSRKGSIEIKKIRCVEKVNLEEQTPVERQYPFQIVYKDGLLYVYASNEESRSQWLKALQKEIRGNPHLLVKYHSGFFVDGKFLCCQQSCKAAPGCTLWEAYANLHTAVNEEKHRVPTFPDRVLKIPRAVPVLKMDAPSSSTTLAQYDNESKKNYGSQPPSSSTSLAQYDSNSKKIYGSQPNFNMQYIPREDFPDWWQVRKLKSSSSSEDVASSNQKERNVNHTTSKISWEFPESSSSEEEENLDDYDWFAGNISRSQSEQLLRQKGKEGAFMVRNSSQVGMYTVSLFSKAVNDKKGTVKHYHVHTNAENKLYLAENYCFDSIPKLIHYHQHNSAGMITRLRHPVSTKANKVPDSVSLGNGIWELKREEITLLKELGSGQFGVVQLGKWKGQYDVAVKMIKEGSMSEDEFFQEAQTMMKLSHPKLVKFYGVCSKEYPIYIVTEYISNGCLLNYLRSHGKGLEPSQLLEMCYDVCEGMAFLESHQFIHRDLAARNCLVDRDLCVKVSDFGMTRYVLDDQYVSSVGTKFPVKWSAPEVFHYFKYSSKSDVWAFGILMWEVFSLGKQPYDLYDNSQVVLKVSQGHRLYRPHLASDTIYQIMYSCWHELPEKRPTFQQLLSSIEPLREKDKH
Megakaryocyte-associated tyrosine-protein kinase, sequence (P42679 whole entry): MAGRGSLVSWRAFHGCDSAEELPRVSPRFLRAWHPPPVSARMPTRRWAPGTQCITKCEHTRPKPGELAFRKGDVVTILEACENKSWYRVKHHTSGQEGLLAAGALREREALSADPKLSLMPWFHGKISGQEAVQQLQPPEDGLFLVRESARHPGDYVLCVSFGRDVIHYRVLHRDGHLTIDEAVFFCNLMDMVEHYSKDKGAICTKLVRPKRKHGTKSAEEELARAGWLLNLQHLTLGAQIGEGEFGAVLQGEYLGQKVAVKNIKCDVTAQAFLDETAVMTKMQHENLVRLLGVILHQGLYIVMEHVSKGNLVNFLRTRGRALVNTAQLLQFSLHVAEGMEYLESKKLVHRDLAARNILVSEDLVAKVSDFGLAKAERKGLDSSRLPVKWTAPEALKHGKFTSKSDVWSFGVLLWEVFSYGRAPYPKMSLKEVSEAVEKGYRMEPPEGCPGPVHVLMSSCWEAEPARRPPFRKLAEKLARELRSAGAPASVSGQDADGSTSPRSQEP

CCN(CC)CCCCNc1nc(/C=C/c2c(Cl)cc(Cl)cc2Cl)nc2ccc(N)cc12
IC50 [1]: 2.1 µM

CCN(CC)CCNc1nc(/C=C/c2ccc(Cl)cc2)nc2cc3ccccc3cc12
IC50 [2]: < 10 µM

CC1CCN(c2nc(/C=C/c3ccccc3)nc3ccccc23)CC1
IC50 [2]: > 10 µM

Nc1ccc2nc(/C=C/c3ccc(C(F)(F)F)cc3)nc(NCCCN3CCOCC3)c2c1
IC50 [1]: 3.5 µM

CCN(CC)CCCC(C)Nc1nc(/C=C/c2ccccc2)nc2cc(Cl)ccc12 (stereo not drawn)
inhibition [3]: Tde
inhibition [4]: Tde
inhibition [5]: Active
inhibition [6]: Active
inhibition [7]: Tde
inhibition [8]: Active
inhibition [9]: inactive
inhibition [10]: Active
inhibition [11]: Active
inhibition [12]: Active
inhibition [13]: Active
inhibition [14]: Active
inhibition [15]: Active
inhibition [16]: inactive
inhibition [17]: inactive

C(=C\c1nc(N2CCCC2)c2ccccc2n1)/c1ccccc1
IC50 [2]: < 10 µM

CCN(CC)CCCC(C)Nc1nc(/C=C/c2c(Cl)cc(Cl)cc2Cl)nc2ccc(N)cc12 (stereo not drawn)
IC50 [18]: 9.1 µM
IC50 [19]: 9.2 µM
IC50 [20]: 6.7 µM
IC50 [1]: 1.4 µM
IC50 [21]: 1.9 µM
IC50 [22]: > 100 µM
IC50 [23]: 1.8 µM
IC50 [24]: > 100 µM
inhibition [25]: > 98%
IC50 [26]: 23.9 µM
IC50 [27]: 14.7 µM
IC50 [28]: 9 µM
IC50 [29]: 8.8 µM
IC50 [30]: 10.5 µM
IC50 [31]: 6.9 µM
IC50 [32]: 42.7 µM
IC50 [2]: 2 µM
IC50 [33]: 3 to 7 µM
inhibition [3]: Tde
inhibition [4]: Tde
inhibition [5]: Active
inhibition [6]: Active
inhibition [7]: Tde
Activity [34]: inactive
inhibition [35]: inactive
inhibition [36]: inactive
inhibition [37]: inactive
inhibition [9]: inactive
inhibition [10]: Active
inhibition [11]: Active
inhibition [12]: Active
inhibition [13]: Active
inhibition [14]: Active
inhibition [15]: Active
inhibition [38]: Active
inhibition [39]: Active
inhibition [16]: inactive
inhibition [17]: inactive
